Assay outcomes from PubChem BioAssay.
KCNK3 block: human KCNK3 channel inhibitors, primary screen, CHO cells, FluxOR thallium flux, B-score; B-score at 10 µM; FluxOR fluorescence; active compounds read low; 340,000 compounds, 0.84% hits;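 active = B-score under library mean minus 4 SD, starting fluorescence ratio at most library mean plus 5 SD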;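 also: more negative B-score means stronger inhibition of thallium flux through KCNK3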
Target sequence (O14649 whole entry, looked up): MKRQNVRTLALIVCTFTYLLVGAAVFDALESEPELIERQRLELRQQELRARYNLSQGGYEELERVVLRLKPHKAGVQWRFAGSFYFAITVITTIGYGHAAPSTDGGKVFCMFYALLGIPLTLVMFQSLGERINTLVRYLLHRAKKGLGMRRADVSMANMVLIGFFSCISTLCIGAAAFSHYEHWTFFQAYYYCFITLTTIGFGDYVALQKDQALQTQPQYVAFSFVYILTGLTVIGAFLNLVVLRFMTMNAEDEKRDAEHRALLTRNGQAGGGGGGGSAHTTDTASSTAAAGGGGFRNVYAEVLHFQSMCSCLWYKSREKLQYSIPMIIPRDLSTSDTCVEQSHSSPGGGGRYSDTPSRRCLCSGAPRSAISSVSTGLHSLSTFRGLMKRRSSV
Kir21 inh: inhibitors of mouse Kir2.1 inward-rectifier potassium channel | Inward rectifier potassium channel 2 (Mus musculus), P35561 | HEK293-Kir2.1, FluxOR thallium flux fluorescence; active compounds read low | B-score at 10 µM | 310,000 compounds, 0.85% hits | AID 1672, 2009;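 active = fluorescence ratio B-score at or below minus 3 SD of library scores, with starting-brightness B-score within 2 SD, cut at about -4.2 in these data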;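 also: channel flux triggered by added potassium and thallium sulfate stimulus; B-score of peak minus minimum fluorescence over baseline after thallium stimulus; more negative B-score means stronger Kir2.1 block with less thallium influx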
KCNK9 block: KCNK9 potassium channel inhibitors, primary screen, HEK293 cells, thallium flux; Potassium channel subfamily K member 9 (Homo sapiens), Q9NPC2; FluxOR thallium flux fluorescence; active compounds read low; B-score at 10 µM; 310,000 compounds, 1.2% hits;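 active = ratio B-score over 3 SD below the library mean, with starting fluorescence within 5 SD of its mean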;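 also: negative B-score means less thallium flux so channel inhibition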
KCNQ1 pot: potentiators or activators of KCNQ1 channel, primary screen, cell-based, thallium flux, high-throughput; B-score at 10 µM; Potassium voltage-gated channel subfamily KQT member 1 (Homo sapiens), P51787; 310,000 compounds, 0.35% hits; CHO-K1 KCNQ1, thallium flux FluxOR fluorescence; active compounds read high;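 active = fluorescence ratio B-score, a plate-corrected score, at least three library SD, with initial intensity B-score within 5 SD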
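Assay system: CHO-K1 cells stably expressing KCNQ1; Medium: assay buffer with matched DMSO; Also added: K+/Tl+ depolarizing stimulus; Dosing: single dose; Timing: dye 90 min, compound 20 min, room temperature; Measured by: kinetic FluxOR thallium fluorescence, 10-s 1-Hz baseline, 110-s post-stimulus read; Read-out: peak-minus-minimum fluorescence over initial fluorescence, negative-control normalized, B-scored.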
hERG protect: hERG rescue from dofetilide block, primary screen, cell-based, CHO-hERG, FluxOR thallium flux, dofetilide IC70; dofetilide IC70 present; activation (rescue from dofetilide block), less the hit threshold, % at 10 µM; 310,000 compounds, 0.51% hits; AID 1511, 2009;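 active = activation above the mean of controls blocked by dofetilide plus 5 SD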;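 also: thallium influx through hERG after potassium depolarization seen as dye fluorescence rise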
KCNQ1 inh: inhibitors of human KCNQ1 channel, primary screen, cell-based, thallium flux, high-throughput; Potassium voltage-gated channel subfamily KQT member 1 (Homo sapiens), P51787; B-score at 10 µM; 310,000 compounds, 1.3% hits; CHO-K1 KCNQ1, FluxOR thallium flux fluorescence; active compounds read high; AID 2642, 2010;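 active = compounds whose thallium flux B-score, printed positive for inhibition, exceeds three library SD while starting fluorescence stays within three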;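 also: channel opened by potassium depolarization with thallium stimulus after 20 min compound exposure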
Numbers without * were called inactive; i = inactive; / = not tested or not shown. In the library only some 3.7% were active in any assay of this set; here they are far more common.

SMILES	KCNK3 block	Kir21 inh	KCNK9 block	KCNQ1 pot	hERG protect	KCNQ1 inh
CCN(CC)c1ccc2c(-c3ccc(S(=O)(=O)O)cc3S(=O)(=O)[O-])c3ccc(=[N+](CC)CC)cc-3oc2c1	i	-18	i	i	-41	25*
CN(C)S(=O)(=O)c1cccc(NC(=O)Cc2ccc(Cl)cc2)c1	i	-1.4	i	i	-1	i
Cc1nc2ccccc2nc1N1CCCCC1	i	/	/	/	/	/
CN1C(=O)/C(=C\c2cc(N=Nc3ccccc3)ccc2O)SC1=S	i	-0.19	i	i	-7	7*
COc1cccc(/C=N/Nc2ccc(C(=O)O)cc2)c1O	i	-0.98	i	i	5.5*	i
CCOC(=O)Cn1c(=S)[nH]c2c(oc3ccc(Cl)cc32)c1=O	i	-1.9	i	12*	-14	i
S=C(N/N=C/c1ccccc1Cl)Nc1cccc(Cl)c1Cl	i	-0.68	i	12*	9.8*	i
Fc1cccc(/C=N/Nc2ccc3ccccc3n2)c1	i	-0.85	i	58*	10*	i
O=C(O)CN1CCNCCN(CC(=O)O)CCNCC1	i	/	/	/	/	/
COc1ccc(N=C(N)SCc2ccccn2)cc1	i	-4.5*	i	i	-4	i
CCOc1cccc(CN(C)CC2CCCN(CCc3ccc(Cl)cc3)C2)c1O (stereo not drawn)	i	-7.3*	i	i	-5	i
CSc1ccc(-c2cccc([N+](=O)[O-])c2)nn1	i	0.36	i	i	-22	i
CN(Cc1ccccc1)CC(O)COc1ccc(CNCc2ccc(Cl)s2)cc1 (stereo not drawn)	i	-12*	i	i	-5	i
COc1cccc(CNCCc2c[nH]c3ccccc23)c1OCc1ccccc1	i	-9.5*	i	i	-15	i
CSc1ccc(CN2CCC(N3CC(C)OC(C)C3)CC2)cc1 (stereo not drawn)	i	0.33	i	i	-7	i
O=[N+]([O-])c1ccc(CNc2ccc(Cl)cc2)s1	i	0.89	i	i	-10	i
O=C(C1CCCCN1S(=O)(=O)c1ccccc1[N+](=O)[O-])N1CCCCC1 (stereo not drawn)	i	0	i	i	-8	i
C=CCOc1c(Br)cc(/C=N/O)cc1OCC	i	-6*	i	i	-6	i
CCn1cc2nc(SCC(=O)Nc3ccc(F)cc3F)n(Cc3ccccc3)c(=O)c2n1	i	-1.2	i	i	-13	i
NCC(c1ccc(Cl)cc1Cl)c1c[nH]c2ccccc12 (stereo not drawn)	i	-8.7*	i	i	-8	i
CCCCNC(=S)NNC(=O)c1nn(C)c(C)c1Cl	i	0.3	i	17*	-14	i
Cn1nnnc1SCCNCc1cc(Cl)ccc1OCc1ccccc1	i	-2.1	i	i	-7	i
CSc1ccc(-c2nc3cnccn3c2Nc2ccc3c(c2)OCO3)cc1	i	0.32	i	i	-10	i
CSCCC(=O)N1CCC(CCC(=O)NC2CC2)CC1	i	1.8	i	i	-8	i
O=C(OCC(=O)N1CCN(c2ccccc2)CC1)c1cnc(Cl)c(Cl)c1	/	-0.49	i	i	9.4*	i
CCOC(=O)c1c(C)[nH]c(C)c1S(=O)(=O)N1CCN(C(=O)c2ccco2)CC1	i	0.39	i	i	-7	i
Cc1ccccc1CSCc1nc2ccccc2[nH]1	i	-0.07	i	i	-8	i
